# Experimental data: ChEMBL document CHEMBL2417468, “4β-[4'-(1-(Aryl)ureido)benzamide]podophyllotoxins as DNA topoisomerase I and IIα inhibitors and apoptosis inducing agents” (2013)
# Activity calls are given as the source filed them. The calls are words filed in the database; no cut-off is given here.
# Assays:
# COLO 205 [1] = assay: Induction of apoptosis in human COLO205 cells assessed as caspase-3 activation at 2 uM after 24 hrs by Western blotting analysis; format: functional, cell-based
# How it was run: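 Colo-205 cells grown to 80% confluency, 2 µM final for 24 h; RIPA lysates with protease inhibitors, Bradford-quantified, 50 µg protein per lane on 12% SDS-PAGE, PVDF transfer, probed overnight at 4 °C for active caspase-3, β-actin as loading control, chemiluminescent detection.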
# COLO 205 [2] = assay: Induction of apoptosis in human COLO205 cells assessed as caspase-3 activation at 2 uM after 24 hrs by ELISA; format: functional, cell-based
# How it was run: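 Colo-205 cells exposed 24 h at 2 µM; lysates in 2X reaction buffer with DTT plus caspase substrate, 1 h at 37 °C; fluorescence read at ex 400/em 505 nm; three independent experiments, mean ± S.D., versus untreated control.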
# [3] = target: DNA topoisomerase 2-alpha (Homo sapiens) (UniProt P11388); assay: Inhibition of human topoisomerase 2alpha-mediated relaxation of supercoiled pBR322 DNA at 2 uM after 30 mins by agarose gel electrophoresis
# How it was run: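 Purified human topoisomerase IIα (4 units) with 200 ng supercoiled pBR322 and compound at 2 µM, 30 min at 30 °C in 10 mM Tris-HCl pH 7.9, 50 mM NaCl, 5 mM MgCl2, 1 mM EDTA, 1 mM ATP, 15 µg/mL BSA; EDTA-stopped; 1% agarose gel in TAE, ethidium bromide, UV visualisation.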
# COLO 205 [4] = assay: Cell cycle arrest in human COLO205 cells assessed as accumulation at G2/M phase at 2 uM after 24 hrs by propidium iodide staining-based FACS flow cytometric analysis (reference value: 29.52%); format: functional
# COLO 205 [5] = assay: Cell cycle arrest in human COLO205 cells assessed as accumulation at S phase at 2 uM after 24 hrs by propidium iodide staining-based FACS flow cytometric analysis (reference value: 4.21%); format: functional
# COLO 205 [6] = assay: Cell cycle arrest in human COLO205 cells assessed as accumulation at G0/G1 phase at 2 uM after 24 hrs by propidium iodide staining-based FACS flow cytometric analysis (reference value: 65.23%); format: functional
# COLO 205 [7] = assay: Cytotoxicity against human COLO205 cells assessed as reduction in cellular ATP level at 2 uM after 24 hrs by bioluminescence assay; format: functional, cell-based
# How it was run: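 Colo-205 cells exposed 24 h at 2 µM, lysed in ice-cold RIPA, debris spun off at 4 °C; intracellular ATP in supernatant by luciferin-luciferase bioluminescence kit; three independent experiments, mean ± S.D., untreated control.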
# COLO 205 [8] = assay: Cytotoxicity against human COLO205 cells assessed as viable cells at 2 uM after 24 hrs by trypan blue exclusion assay; format: functional, cell-based
# How it was run: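 Colo-205 cells treated 24 h at 1, 2 and 4 µM, trypsinised, mixed with 0.4% trypan blue (10 µl per 100 µl cells), counted on haemocytometer; percentage dead cells calculated; triplicate samples.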
# MDA-MB-231 [9] = assay: Cytotoxicity against human MDA-MB-231 cells assessed as cell viability at 2 to 4 uM after 24 hrs by MTT assay; format: functional, cell-based
# How it was run: (§1)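 Colo-205 (RPMI, 10% FCS) and MDA-MB-231 (DMEM, 2 mM glutamax, 10% FCS, penicillin/streptomycin) seeded at 1 104 cells/well, 18 h preincubation; fresh medium with compound at 0.5, 1, 2 and 4 µM for 24 h at 37 °C; MTT 2 h, formazan solubilised, OD 570 nm; DMSO ≤0.25%, DMSO-only wells as untreated control.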
# COLO 205 [10] = assay: Cytotoxicity against human COLO205 cells assessed as cell viability at 2 to 4 uM after 24 hrs by MTT assay; format: functional, cell-based; how it was run: as §1
# MDA-MB-231 [11] = assay: Cytotoxicity against human MDA-MB-231 cells assessed as cell viability at <0.5 to 1 uM after 24 hrs by MTT assay; format: functional, cell-based; how it was run: as §1
# COLO 205 [12] = assay: Cytotoxicity against human COLO205 cells assessed as cell viability at <0.5 to 1 uM after 24 hrs by MTT assay; format: functional, cell-based; how it was run: as §1
# A2780 = assay: Growth inhibition of human A2780 cells after 48 hrs by sulforhodamine B assay; format: functional
# SiHa = assay: Growth inhibition of human SiHa cells after 48 hrs by sulforhodamine B assay; format: functional
# A549 = assay: Growth inhibition of human A549 cells after 48 hrs by sulforhodamine B assay; format: functional
# HOP-62 = assay: Growth inhibition of human HOP62 cells after 48 hrs by sulforhodamine B assay; format: functional
# COLO 205 [13] = assay: Growth inhibition of human COLO205 cells after 48 hrs by sulforhodamine B assay; format: functional
# [14] = (§2) Growth inhibition of human DWD cells after 48 hrs by sulforhodamine B assay; format: functional
# [15] = (§3) Growth inhibition of human Gurav cells after 48 hrs by sulforhodamine B assay; format: functional
# KB = assay: Growth inhibition of human KB cells after 48 hrs by sulforhodamine B assay; format: functional
# MCF7 = assay: Growth inhibition of human MCF7 cells after 48 hrs by sulforhodamine B assay; format: functional; settings: MCF7, 48 h
# ZR-75-1 = assay: Growth inhibition of human ZR-75-1 cells after 48 hrs by sulforhodamine B assay; format: functional
# DWD = assay: as §2; format: functional
# Gurav = assay: as §3; format: functional
# Sequence of DNA topoisomerase 2-alpha (Homo sapiens) (P11388 whole entry): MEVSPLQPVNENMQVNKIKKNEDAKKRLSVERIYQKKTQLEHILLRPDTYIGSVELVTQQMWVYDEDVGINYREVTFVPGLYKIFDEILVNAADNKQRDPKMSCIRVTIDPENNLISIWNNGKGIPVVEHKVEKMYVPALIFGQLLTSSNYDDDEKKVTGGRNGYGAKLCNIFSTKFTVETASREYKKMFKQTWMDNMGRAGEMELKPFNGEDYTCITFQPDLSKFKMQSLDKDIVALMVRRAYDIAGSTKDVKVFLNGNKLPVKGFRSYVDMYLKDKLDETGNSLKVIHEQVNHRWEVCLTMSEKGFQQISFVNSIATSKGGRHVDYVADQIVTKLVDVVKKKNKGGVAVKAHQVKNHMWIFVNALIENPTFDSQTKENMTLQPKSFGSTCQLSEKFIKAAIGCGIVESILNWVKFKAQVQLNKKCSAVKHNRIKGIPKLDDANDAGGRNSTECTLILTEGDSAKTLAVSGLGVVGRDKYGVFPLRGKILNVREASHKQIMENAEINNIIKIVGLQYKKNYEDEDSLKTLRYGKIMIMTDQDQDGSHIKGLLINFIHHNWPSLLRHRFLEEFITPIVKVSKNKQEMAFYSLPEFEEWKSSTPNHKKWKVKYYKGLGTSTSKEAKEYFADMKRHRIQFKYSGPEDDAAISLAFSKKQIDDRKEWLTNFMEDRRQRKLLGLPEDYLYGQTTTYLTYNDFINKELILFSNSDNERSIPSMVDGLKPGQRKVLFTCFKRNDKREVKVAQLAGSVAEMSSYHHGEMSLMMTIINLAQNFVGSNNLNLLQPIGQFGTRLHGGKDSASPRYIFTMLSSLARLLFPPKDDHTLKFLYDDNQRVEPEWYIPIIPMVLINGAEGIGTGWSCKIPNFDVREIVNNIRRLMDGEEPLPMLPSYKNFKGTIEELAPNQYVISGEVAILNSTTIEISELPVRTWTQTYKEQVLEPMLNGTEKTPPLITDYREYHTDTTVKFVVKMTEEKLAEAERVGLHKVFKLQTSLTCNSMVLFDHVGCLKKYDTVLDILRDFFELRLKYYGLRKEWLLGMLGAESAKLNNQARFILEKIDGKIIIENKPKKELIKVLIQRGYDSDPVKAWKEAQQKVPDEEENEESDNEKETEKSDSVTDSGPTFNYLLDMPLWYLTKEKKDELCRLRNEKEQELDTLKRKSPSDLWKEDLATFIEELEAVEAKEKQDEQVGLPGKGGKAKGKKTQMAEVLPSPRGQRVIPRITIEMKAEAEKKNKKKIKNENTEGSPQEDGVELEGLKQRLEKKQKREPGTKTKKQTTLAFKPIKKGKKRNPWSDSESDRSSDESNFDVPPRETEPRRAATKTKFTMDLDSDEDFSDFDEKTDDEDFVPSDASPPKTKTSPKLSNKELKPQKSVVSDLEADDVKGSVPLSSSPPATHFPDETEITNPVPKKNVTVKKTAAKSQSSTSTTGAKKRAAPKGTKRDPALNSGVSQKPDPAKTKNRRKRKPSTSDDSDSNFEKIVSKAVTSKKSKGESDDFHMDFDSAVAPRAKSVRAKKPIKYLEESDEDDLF
Structure (SMILES),"GI50 (A2780; A2780, 48 h) [µM]",GI50 (SiHa),"GI50 (A549; A549, 48 h) [µM]","GI50 (HOP-62; HOP-62, 48 h) [µM]","GI50 (COLO 205 [13]; COLO 205, 48 h) [µM]",GI50 [14] [µM],GI50 [15] [µM],GI50 (KB),GI50 (MCF7) [µM],"GI50 (ZR-75-1; ZR-75-1, 48 h) [µM]",GI50 (HOP-62),GI50 (COLO 205 [13]),GI50 (Gurav),other results
COc1cc([C@@H]2c3cc4c(cc3[C@@H](NC(=O)c3ccc(NC(=O)NCCCl)cc3)[C@H]3COC(=O)[C@H]23)OCO4)cc(OC)c1OC,1.3,inactive,1.12,0.12,0.01,1.6,0.1,0.21 µM,0.1,2.9,–,–,–,Activity (COLO 205 [1]): Active; Activity (COLO 205 [2]): Active; Inhibition of relaxation (qualitative call) [3]: Active; Activity (COLO 205 [4]): 18.15%; Percent of cells in S phase (COLO 205 [5]): 5.62%; Activity (COLO 205 [6]): 76.22%; Activity (COLO 205 [7]): Active; Activity (COLO 205 [8]): Active; Activity (MDA-MB-231 [9]): Active; Activity (COLO 205 [10]): Active; Activity (MDA-MB-231 [11]): inactive; Activity (COLO 205 [12]): inactive
COc1cc([C@@H]2c3cc4c(cc3[C@@H](NC(=O)c3ccc(NC(=O)Nc5cc(C(F)(F)F)cc(C(F)(F)F)c5)cc3)[C@H]3COC(=O)[C@H]23)OCO4)cc(OC)c1OC,2.3,inactive,2.98,–,–,–,–,2.6 µM,2.7,2.22,inactive,inactive,inactive,GI50 (DWD): inactive
COc1cc([C@@H]2c3cc4c(cc3[C@@H](NC(=O)c3ccc(NC(=O)Nc5cccc(Cl)c5)cc3)[C@H]3COC(=O)[C@H]23)OCO4)cc(OC)c1OC,2.8,inactive,–,2.5,2.6,2.3,2.01,inactive,2.6,2.9,–,–,–,GI50 (A549): inactive
COc1cc([C@@H]2c3cc4c(cc3[C@@H](NC(=O)c3ccc(NC(=O)Nc5c(Cl)cccc5Cl)cc3)[C@H]3COC(=O)[C@H]23)OCO4)cc(OC)c1OC,–,inactive,–,–,–,–,–,2.8 µM,0.15,–,inactive,inactive,inactive,GI50 (A2780): inactive; GI50 (A549): inactive; GI50 (DWD): inactive; GI50 (ZR-75-1): inactive
COc1cccc2c1C(=O)c1c(O)c3c(c(O)c1C2=O)C[C@@](O)(C(=O)CO)C[C@@H]3O[C@H]1C[C@H](N)[C@H](O)[C@H](C)O1 [DOXORUBICIN],0.16,0.17 µM,–,0.14,0.14,0.1,0.17,0.17 µM,0.17,–,–,–,–,–
COc1cc([C@@H]2c3cc4c(cc3[C@@H](NC(=O)c3ccc(NC(=O)Nc5ccc(F)c(Cl)c5)cc3)[C@H]3COC(=O)[C@H]23)OCO4)cc(OC)c1OC,–,inactive,1.5,2.71,2.52,2.61,–,2.01 µM,0.12,2.9,–,–,inactive,GI50 (A2780): inactive
COc1ccc(NC(=O)Nc2ccc(C(=O)N[C@@H]3c4cc5c(cc4[C@@H](c4cc(OC)c(OC)c(OC)c4)[C@H]4C(=O)OC[C@@H]43)OCO5)cc2)cc1,1.35,inactive,1.5,0.12,0.02,1.7,0.24,2.31 µM,1.1,0.18,–,–,–,Activity (COLO 205 [1]): Active; Activity (COLO 205 [2]): Active; Inhibition of relaxation (qualitative call) [3]: Active; Activity (COLO 205 [4]): 17.88%; Percent of cells in S phase (COLO 205 [5]): 5.09%; Activity (COLO 205 [6]): 76.61%; Activity (COLO 205 [7]): Active; Activity (COLO 205 [8]): Active; Activity (MDA-MB-231 [9]): Active; Activity (COLO 205 [10]): Active; Activity (MDA-MB-231 [11]): inactive; Activity (COLO 205 [12]): inactive
COc1cc([C@@H]2c3cc4c(cc3[C@@H](NC(=O)c3ccc(NC(=O)NCCBr)cc3)[C@H]3COC(=O)[C@H]23)OCO4)cc(OC)c1OC,0.14,0.21 µM,0.1,0.1,0.01,0.17,1.85,inactive,0.14,0.16,–,–,–,Activity (COLO 205 [1]): Active; Activity (COLO 205 [2]): Active; Inhibition of relaxation (qualitative call) [3]: Active; Activity (COLO 205 [4]): 19.94%; Percent of cells in S phase (COLO 205 [5]): 5.96%; Activity (COLO 205 [6]): 74.1%; Activity (COLO 205 [7]): Active; Activity (COLO 205 [8]): Active; Activity (MDA-MB-231 [9]): Active; Activity (COLO 205 [10]): Active; Activity (MDA-MB-231 [11]): inactive; Activity (COLO 205 [12]): inactive
COc1cc([C@@H]2c3cc4c(cc3[C@@H](NC(=O)c3ccc(NC(=O)NCc5ccco5)cc3)[C@H]3COC(=O)[C@H]23)OCO4)cc(OC)c1OC,2.3,inactive,2.62,–,2.34,2.5,–,1.93 µM,2.9,2.6,inactive,–,inactive,–
COc1cc([C@@H]2c3cc4c(cc3[C@@H](NC(=O)c3ccc(NC(=O)Nc5ccc(Br)s5)cc3)[C@H]3COC(=O)[C@H]23)OCO4)cc(OC)c1OC,2.1,2.9 µM,1.4,2.6,–,0.1,–,2.5 µM,0.12,2.4,–,inactive,inactive,–
COc1cc([C@@H]2c3cc4c(cc3[C@@H](NC(=O)c3ccc(NC(=O)Nc5cc(C)cc(C)c5)cc3)[C@H]3COC(=O)[C@H]23)OCO4)cc(OC)c1OC,–,inactive,–,–,–,1.6,2.7,2.31 µM,0.15,2.91,inactive,inactive,–,GI50 (A2780): inactive; GI50 (A549): inactive
COc1cc([C@@H]2c3cc4c(cc3[C@@H](NC(=O)c3ccc(NC(=O)Nc5cccc6ccccc56)cc3)[C@H]3COC(=O)[C@H]23)OCO4)cc(OC)c1OC,2.22,2.3 µM,2.01,–,2.23,–,2.9,inactive,0.11,2,inactive,–,–,GI50 (DWD): inactive
